In brackets after ≈: the same amount, converted by molar mass.
Key:
Type in all cases: functional
[1] = tested on: Staphylococcus aureus; test: Antibacterial activity against methicillin-susceptible Staphylococcus aureus ATCC 29213 by broth microdilution method
In short: (§1)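 Strains were ATCC reference strains or clinical isolates from China's national antimicrobial resistance surveillance network (MOHNARIN). In vitro activity was measured by broth microdilution following NCCLS recommendations. Results are reported as minimum inhibitory concentration (MIC) in mg/L.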

[2] = tested on: Haemophilus influenzae; test: Antibacterial activity against erythromycin-susceptible Haemophilus influenzae 07O114 by broth microdilution method; in short: as §1
[3] = tested on: Streptococcus pyogenes; test: Antibacterial activity against erythromycin-susceptible Streptococcus pyogenes 07U084 by broth microdilution method; in short: as §1
[4] = tested on: Streptococcus pneumoniae; test: Antibacterial activity against erythromycin-susceptible Streptococcus pneumoniae 07H252 by broth microdilution method; in short: as §1
[5] = tested on: Streptococcus pyogenes; test: Antibacterial activity against erythromycin-resistant Streptococcus pyogenes 03-233 by broth microdilution method
In short: (§2)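 Clinical isolates were supplied by China's Ministry of Health National Antimicrobial Resistance Investigation Net (MOHNARIN). Activity was reported as minimum inhibitory concentration (MIC), determined by broth microdilution following NCCLS recommendations.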

[6] = tested on: Staphylococcus epidermidis; test: Antibacterial activity against methicillin-resistant Staphylococcus epidermidis 07A066 by broth microdilution method; in short: as §2
[7] = tested on: Staphylococcus epidermidis; test: Antibacterial activity against methicillin-resistant Staphylococcus epidermidis 07R066 by broth microdilution method; in short: as §2
[8] = tested on: Haemophilus influenzae; test: Antibacterial activity against erythromycin-susceptible Haemophilus influenzae ATCC 49247 by broth microdilution method; in short: as §1
[9] = tested on: Staphylococcus epidermidis; test: Antibacterial activity against methicillin-susceptible Staphylococcus epidermidis 07C134 by broth microdilution method; in short: as §2
[10] = tested on: Staphylococcus aureus; test: Antibacterial activity against methicillin-susceptible Staphylococcus aureus ANS46 by broth microdilution method; in short: as §1
[11] = tested on: Streptococcus pneumoniae; test: Antibacterial activity against erythromycin-resistant Streptococcus pneumoniae 07D201 by broth microdilution method; in short: as §2
[12] = tested on: Haemophilus influenzae; test: Antibacterial activity against erythromycin-susceptible Haemophilus influenzae 07O339 by broth microdilution method; in short: as §1
[13] = tested on: Staphylococcus epidermidis; test: Antibacterial activity against methicillin-susceptible Staphylococcus epidermidis 07T202 by broth microdilution method; in short: as §1
[14] = tested on: Haemophilus influenzae; test: Antibacterial activity against erythromycin-susceptible Haemophilus influenzae 07O394 by broth microdilution method; in short: as §1
[15] = tested on: Streptococcus pyogenes; test: Antibacterial activity against erythromycin-susceptible Streptococcus pyogenes 07U086 by broth microdilution method; in short: as §1
[16] = tested on: Streptococcus pneumoniae; test: Antibacterial activity against erythromycin-resistant Streptococcus pneumoniae 07P390 by broth microdilution method; in short: as §2
[17] = tested on: Streptococcus pneumoniae; test: Antibacterial activity against erythromycin-susceptible Streptococcus pneumoniae ATCC 49619 by broth microdilution method; in short: as §1
[18] = tested on: Streptococcus pyogenes; test: Antibacterial activity against erythromycin-resistant Streptococcus pyogenes 01-533 by broth microdilution method; in short: as §2

**Q.** CC[C@H]1OC(=O)[C@H](C)C(=O)[C@H](C)[C@@H](O[C@@H]2O[C@H](C)C[C@H](N(C)C)[C@H]2O)[C@@](C)(OC)C[C@@H](C)C(=O)[C@H](C)[C@H]2N(CCCSc3nnc(C)s3)C(=O)O[C@]12C was tested. Which MIC [1] did it give?
**A.** Its MIC is 0.25 µg/mL (≈ 0.318 µM).

**Q.** What about the MIC [2] of the same compound?
**A.** The MIC was 2 µg/mL (≈ 2.55 µM).

**Q.** And the MIC [3]?
**A.** Its MIC is no more than 0.016 µg/mL.

**Q.** What about the MIC [4] of the same compound?
**A.** Its MIC is no more than 0.016 µg/mL.

**Q.** What about the MIC [5] of the same compound?
**A.** The MIC was greater than 32 µg/mL.

**Q.** What about the MIC [6] of the same compound?
**A.** Its MIC is 0.125 µg/mL (≈ 0.159 µM).

**Q.** What about the MIC [7] of the same compound?
**A.** Its MIC is 2 µg/mL (≈ 2.55 µM).

**Q.** What about the MIC [8] of the same compound?
**A.** The MIC was 2 µg/mL (≈ 2.55 µM).

**Q.** What about the MIC [9] of the same compound?
**A.** Its MIC is 0.125 µg/mL (≈ 0.159 µM).

**Q.** And the MIC [10]?
**A.** Its MIC is greater than 32 µg/mL.

**Q.** What about the MIC [11] of the same compound?
**A.** The MIC was 16 µg/mL (≈ 20.4 µM).

**Q.** And the MIC [12]?
**A.** The MIC was 2 µg/mL (≈ 2.55 µM).

**Q.** What about the MIC [13] of the same compound?
**A.** The MIC was greater than 32 µg/mL.

**Q.** What about the MIC [14] of the same compound?
**A.** The MIC was 2 µg/mL (≈ 2.55 µM).

**Q.** What about the MIC [15] of the same compound?
**A.** The MIC was 0.031 µg/mL (≈ 0.0395 µM).

**Q.** What about the MIC [16] of the same compound?
**A.** Its MIC is 0.125 µg/mL (≈ 0.159 µM).

**Q.** What about the MIC [17] of the same compound?
**A.** Its MIC is no more than 0.016 µg/mL.

**Q.** What about the MIC [18] of the same compound?
**A.** Its MIC is 1 µg/mL (≈ 1.27 µM).

**Q.** Which MIC [1] does the source give for CC[C@H]1OC(=O)[C@H](C)C(=O)[C@H](C)[C@@H](O[C@@H]2O[C@H](C)C[C@H](N(C)C)[C@H]2O)[C@@](C)(OC)C[C@@H](C)C(=O)[C@H](C)[C@H]2N(CCCSc3ccccn3)C(=O)O[C@]12C here?
**A.** Its MIC is 0.125 µg/mL (≈ 0.164 µM).

**Q.** And the MIC [2]?
**A.** The MIC was 8 µg/mL (≈ 10.5 µM).

**Q.** What about the MIC [3] of the same compound?
**A.** The MIC was 0.016 µg/mL (≈ 0.0209 µM).

**Q.** And the MIC [6]?
**A.** The MIC was 0.125 µg/mL (≈ 0.164 µM).

**Q.** And the MIC [7]?
**A.** Its MIC is 0.125 µg/mL (≈ 0.164 µM).

**Q.** What about the MIC [8] of the same compound?
**A.** The MIC was 8 µg/mL (≈ 10.5 µM).

**Q.** And the MIC [9]?
**A.** The MIC was 0.125 µg/mL (≈ 0.164 µM).

**Q.** What about the MIC [10] of the same compound?
**A.** The MIC was greater than 16 µg/mL.

**Q.** What about the MIC [12] of the same compound?
**A.** The MIC was 4 µg/mL (≈ 5.24 µM).

**Q.** What about the MIC [13] of the same compound?
**A.** The MIC was greater than 16 µg/mL.

**Q.** And the MIC [14]?
**A.** Its MIC is 8 µg/mL (≈ 10.5 µM).

**Q.** What about the MIC [15] of the same compound?
**A.** Its MIC is 0.016 µg/mL (≈ 0.0209 µM).

**Q.** And the MIC [17]?
**A.** Its MIC is 0.016 µg/mL (≈ 0.0209 µM).

**Q.** CC[C@H]1OC(=O)[C@H](C)C(=O)[C@H](C)[C@@H](O[C@@H]2O[C@H](C)C[C@H](N(C)C)[C@H]2O)[C@@](C)(OC)C[C@@H](C)C(=O)/C(C)=C/[C@]1(C)OC(=O)NCCCSc1nc2ccccc2o1 was tested. Which MIC [1] did it give?
**A.** The MIC was 4 µg/mL (≈ 4.98 µM).

**Q.** And the MIC [2]?
**A.** The MIC was greater than 16 µg/mL.

**Q.** And the MIC [3]?
**A.** The MIC was 2 µg/mL (≈ 2.49 µM).

**Q.** And the MIC [4]?
**A.** Its MIC is 16 µg/mL (≈ 19.9 µM).

**Q.** And the MIC [5]?
**A.** Its MIC is greater than 16 µg/mL.

**Q.** And the MIC [6]?
**A.** Its MIC is 4 µg/mL (≈ 4.98 µM).

**Q.** What about the MIC [7] of the same compound?
**A.** Its MIC is 4 µg/mL (≈ 4.98 µM).

**Q.** And the MIC [8]?
**A.** The MIC was greater than 16 µg/mL.

**Q.** And the MIC [9]?
**A.** Its MIC is 4 µg/mL (≈ 4.98 µM).

**Q.** And the MIC [10]?
**A.** Its MIC is greater than 16 µg/mL.

**Q.** And the MIC [11]?
**A.** Its MIC is greater than 16 µg/mL.

**Q.** And the MIC [12]?
**A.** The MIC was greater than 16 µg/mL.

**Q.** And the MIC [13]?
**A.** Its MIC is greater than 16 µg/mL.

**Q.** What about the MIC [14] of the same compound?
**A.** The MIC was greater than 16 µg/mL.

**Q.** And the MIC [15]?
**A.** The MIC was 2 µg/mL (≈ 2.49 µM).

**Q.** What about the MIC [16] of the same compound?
**A.** The MIC was greater than 16 µg/mL.

**Q.** What about the MIC [17] of the same compound?
**A.** The MIC was 2 µg/mL (≈ 2.49 µM).

**Q.** And the MIC [18]?
**A.** The MIC was greater than 16 µg/mL.

**Q.** What does the source list for CC[C@H]1OC(=O)[C@H](C)C(=O)[C@H](C)[C@@H](O[C@@H]2O[C@H](C)C[C@H](N(C)C)[C@H]2O)[C@@](C)(OC)C[C@@H](C)C(=O)[C@H](C)[C@H]2N(CCCSc3nccs3)C(=O)O[C@]12C?
**A.** MIC [1]: 0.125 µg/mL (≈ 0.162 µM); MIC [2]: 4 µg/mL (≈ 5.19 µM); MIC [3]: ≤ 0.016 µg/mL; MIC [4]: 0.5 µg/mL (≈ 0.649 µM); MIC [5]: > 32 µg/mL; MIC [6]: 0.125 µg/mL (≈ 0.162 µM); MIC [7]: 0.062 µg/mL (≈ 0.0805 µM); MIC [8]: 4 µg/mL (≈ 5.19 µM); MIC [9]: 0.125 µg/mL (≈ 0.162 µM); MIC [10]: > 32 µg/mL; MIC [11]: > 32 µg/mL; MIC [12]: 4 µg/mL (≈ 5.19 µM); MIC [13]: > 32 µg/mL; MIC [14]: 4 µg/mL (≈ 5.19 µM); MIC [15]: ≤ 0.016 µg/mL; MIC [16]: 0.25 µg/mL (≈ 0.325 µM); MIC [17]: 0.031 µg/mL (≈ 0.0403 µM); MIC [18]: 0.5 µg/mL (≈ 0.649 µM)

**Q.** CC[C@H]1OC(=O)[C@H](C)C(=O)[C@H](C)[C@@H](O[C@@H]2O[C@H](C)C[C@H](N(C)C)[C@H]2O)[C@@](C)(OC)C[C@@H](C)C(=O)[C@H](C)[C@H]2N(CCCSc3nc(-c4cccnc4)c[nH]3)C(=O)O[C@]12C was tested. Which MIC [1] did it give?
**A.** The MIC was 0.125 µg/mL (≈ 0.151 µM).

**Q.** And the MIC [2]?
**A.** Its MIC is 2 µg/mL (≈ 2.41 µM).

**Q.** What about the MIC [3] of the same compound?
**A.** The MIC was 0.031 µg/mL (≈ 0.0373 µM).

**Q.** What about the MIC [4] of the same compound?
**A.** The MIC was 0.25 µg/mL (≈ 0.301 µM).

**Q.** And the MIC [5]?
**A.** The MIC was 1 µg/mL (≈ 1.2 µM).

**Q.** What about the MIC [6] of the same compound?
**A.** Its MIC is 0.125 µg/mL (≈ 0.151 µM).

**Q.** What about the MIC [7] of the same compound?
**A.** The MIC was 0.125 µg/mL (≈ 0.151 µM).

**Q.** And the MIC [8]?
**A.** Its MIC is 2 µg/mL (≈ 2.41 µM).

**Q.** What about the MIC [9] of the same compound?
**A.** The MIC was 0.125 µg/mL (≈ 0.151 µM).

**Q.** And the MIC [10]?
**A.** The MIC was greater than 32 µg/mL.

**Q.** What about the MIC [11] of the same compound?
**A.** Its MIC is 4 µg/mL (≈ 4.82 µM).

**Q.** And the MIC [12]?
**A.** Its MIC is 2 µg/mL (≈ 2.41 µM).

**Q.** What about the MIC [13] of the same compound?
**A.** The MIC was 32 µg/mL (≈ 38.6 µM).

**Q.** What about the MIC [14] of the same compound?
**A.** The MIC was 2 µg/mL (≈ 2.41 µM).

**Q.** What about the MIC [15] of the same compound?
**A.** The MIC was 0.031 µg/mL (≈ 0.0373 µM).

**Q.** And the MIC [16]?
**A.** The MIC was 0.031 µg/mL (≈ 0.0373 µM).

**Q.** What about the MIC [17] of the same compound?
**A.** Its MIC is 0.062 µg/mL (≈ 0.0747 µM).

**Q.** What about the MIC [18] of the same compound?
**A.** The MIC was 0.125 µg/mL (≈ 0.151 µM).

From ChEMBL document CHEMBL1649395, “Synthesis and antibacterial activity of novel ketolides with 11,12-sulfur contained aryl alkyl side chains” (2011)
